This note sets out measurements from ChEMBL document CHEMBL1123528, “Syntheses and in vitro evaluation of 4-(2-aminoethyl)-2(3H)-indolones and related compounds as peripheral prejunctional dopamine receptor agonists” (J Med Chem, 1986).

The structures appear in SMILES notation.

For the assay, the species on record is Oryctolagus cuniculus. The assay can be described thus: Ability to stimulate peripheral prejunctional dopaminergic receptors by 50% inhibition of vasoconstrictor response to field stimulation in isolated perfused rabbit ear artery. The format is functional. The gist of the method:
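Isolated rabbit ear artery, perfused, constricted by electrical field (nerve) stimulation. The test drug was given in increasing concentrations, each left in contact with the tissue for 4 min, and the concentration was raised right after the response to nerve stimulation. For dopaminergic blockade, (S)-sulpiride superfusion began after the initial concentration-effect curve was obtained.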
Consider `CCCN(CCC)CCc1ccc(OC)c2c1CC(=O)N2`, for which the EC50 was > 3000 nM.
With `CCCN(CCc1ccc(O)cc1)CCc1cccc2c1CC(=O)N2` the figure was 28 nM; with `NCCc1ccc2c(c1)CC(=O)N2`, > 3000 nM.
Under `CCCN(CCC)CCc1ccc(O)c(NC=O)c1` stands 750 nM; under `CCCN(CCC)CCc1ccc(O)c2c1CC(=O)N2C`, > 3000 nM; under `CCCN(CCC)CCc1ccc2c(c1)NC(=O)C2`, > 3000 nM.
With `CCCN(CCC)CCc1ccc(O)c2c1C(C)C(=O)N2` (configuration not stated) the figure was 18 nM; with `CCCN(CCC)CCc1ccc(O)cc1`, 80 nM.
`NCCc1ccc(O)c2c1CC(=O)N2`: the EC50 amounted to 116 nM.
Consider `CCCN(CCC)CCc1ccc(O)c2c1C(C)(C)C(=O)N2`, for which the EC50 is > 3000 nM.
With `O=C1Cc2c(CCNCCc3ccc(O)cc3)ccc(O)c2N1` the figure was 53 nM; with `CCCN(CCC)CCc1ccc(O)c2c1C(C)(O)C(=O)N2` (configuration not stated), 218 nM.
Under `CCCN(CCC)CCc1ccc2c(c1)CC(=O)N2` stands 3000 nM; under `CCCN(CCC)CCc1ccc(O)c(NC(C)=O)c1`, > 10000 nM; under `CCCN(CCC)CCc1cccc(O)c1`, 700 nM.
With `NCCc1ccc(O)c(O)c1` [DOPAMINE] the figure was 73 nM.
Consider `CCCN(CCC)CCc1cccc2c1CC(=O)N2` [ROPINIROLE], for which it took 100 nM to reach a half-maximal effect (EC50).

One may read the EC50 as the concentration at which the effect is half-maximal.
